Assay results from ChEMBL document CHEMBL1139798, “Synthesis of chlorogenic acid derivatives with promising antifungal activity” (Bioorg Med Chem, 2007).
Converted amounts (≈) assume the structure as drawn.

How the values were obtained:
[1] = tested on: Cryptococcus neoformans; assay: Antifungal activity against Cryptococcus neoformans ATCC 32045 after 48 to 72 hrs; format: functional
Procedure, shortened: (§1)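 Broth dilution following NCCLS guidelines. Final compound concentrations ran from 0.12 to 64. MIC was taken as the lowest concentration giving 80% inhibition of growth relative to the drug-free control.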

[2] = tested on: Candida albicans; assay: Antifungal activity against Candida albicans ATCC 90028 after 18 to 24 hrs; format: functional; procedure, shortened: as §1
[3] = tested on: Aspergillus fumigatus; assay: Antifungal activity against Aspergillus fumigatus ATCC 13073 after 48 hrs; format: functional; conditions: ATCC 13073, 48 h; procedure, shortened: as §1
[4] = Lethality in brine shrimp at 100 ug/ml; format: organism-based; conditions: artemia, in vivo; read-out: Activity
[5] = tested on: Pichia kudriavzevii; assay: Antifungal activity against Candida krusei ATCC 6258; format: functional

With `CCCCCCCCOc1ccc(NC(=O)C(CCCNC(=O)OC(C)(C)C)NC(=O)[C@]2(O)C[C@@H](O)[C@@H](O)[C@H](OC(=O)/C=C/c3ccc(O)cc3)C2)cc1` (stereo not given in full) the MIC [1] was > 64 µg/mL, the MIC [2] was > 64 µg/mL and the MIC [3] was > 64 µg/mL. It also gave a mortality at 100 ug/ml [4] of 31.6%.

For `CCCCCCCCOc1ccc(NC(=O)[C@]2(O)C[C@@H](O)[C@@H](O)[C@H](OC(=O)/C=C/c3ccc(O)c(O)c3)C2)cc1`, the MIC [1] was 2 µg/mL (≈ 3.59 µM), the MIC [2] was 8 µg/mL (≈ 14.3 µM) and the MIC [3] was > 64 µg/mL. For the same compound, the mortality at 100 ug/ml [4] was 50%.

For `CCCCCCCCOc1ccc(NC(=O)C(NC(=O)[C@]2(O)C[C@@H](O)[C@@H](O)[C@H](OC(=O)/C=C/c3ccc(O)c(O)c3)C2)C(C)O)cc1` (stereo not given in full), the MIC [1] was 2 µg/mL (≈ 3.04 µM), the MIC [2] was 8 µg/mL (≈ 12.1 µM) and the MIC [3] was > 64 µg/mL. It also gave a mortality at 100 ug/ml [4] of 12.5% and an MIC [5] of 2 µg/mL (≈ 3.04 µM).

`CCCCCCCCOc1ccc(NC(=O)C(CCCN)NC(=O)[C@]2(O)C[C@@H](O)[C@@H](O)[C@H](OC(=O)CCc3ccc(O)c(O)c3)C2)cc1` (stereo not given in full) gave an MIC [1] of 8 µg/mL (≈ 11.9 µM), an MIC [2] of 16 µg/mL (≈ 23.7 µM) and an MIC [3] of 64 µg/mL (≈ 95 µM). For the same compound, the mortality at 100 ug/ml [4] was 10.5%.

Work on `C[C@@H]1[C@H](O)[C@@H](C)/C=C/C=C/C=C/C=C/C=C/C=C/C=C/[C@H](O[C@@H]2O[C@H](C)[C@@H](O)[C@H](N)[C@@H]2O)C[C@@H]2O[C@](O)(C[C@@H](O)C[C@@H](O)[C@H](O)CC[C@@H](O)C[C@@H](O)CC(=O)O[C@H]1C)C[C@H](O)[C@H]2C(=O)O` [AMPHOTERICIN B] yielded an MIC [2] of 0.5 µg/mL (≈ 0.541 µM).

With `O=C(/C=C/c1ccc(O)c(O)c1)O[C@@H]1C[C@](O)(C(=O)O)C[C@@H](O)[C@H]1O` [CHLOROGENIC ACID] the MIC [2] was > 64 µg/mL, the mortality at 100 ug/ml [4] was 100% and the MIC [5] was > 64 µg/mL.

With `CCCCCCCCOc1ccc(NC(=O)C(COC(C)(C)C)NC(=O)[C@@]2(O)C[C@@H](OC(=O)/C=C/c3ccc(O)c(O)c3)[C@@H]3OC(C)(C)O[C@@H]3C2)cc1` (stereo not given in full) the MIC [1] was 2 µg/mL (≈ 2.7 µM), the MIC [2] was 32 µg/mL (≈ 43.2 µM) and the MIC [3] was > 64 µg/mL. The mortality at 100 ug/ml [4] was 31.3%.

In the case of `CCCCCCCCOc1ccc(NC(=O)C(NC(=O)[C@]2(O)C[C@@H](O)[C@@H](O)[C@H](OC(=O)/C=C/c3ccc(O)c(O)c3)C2)C(C)OC(C)(C)C)cc1` (stereo not given in full), the MIC [1] is reported as 1 µg/mL (≈ 1.4 µM), the MIC [2] is reported as 2 µg/mL (≈ 2.8 µM) and the MIC [3] is reported as > 64 µg/mL. It also gave a mortality at 100 ug/ml [4] of 50% and an MIC [5] of 2 µg/mL (≈ 2.8 µM).

With `CCCCCCCCOc1ccc(NC(=O)C(COC(C)(C)C)NC(=O)[C@]2(O)C[C@@H](O)[C@@H](O)[C@H](OC(=O)/C=C/c3ccc(O)c(O)c3)C2)cc1` (stereo not given in full) the MIC [1] was 2 µg/mL (≈ 2.85 µM), the MIC [2] was 4 µg/mL (≈ 5.71 µM) and the MIC [3] was > 64 µg/mL. It also gave a mortality at 100 ug/ml [4] of 31.1%.

With `CCCCCCCCOc1ccc(NC(=O)C(CC(=O)OC(C)(C)C)NC(=O)[C@@]2(O)C[C@@H](OC(=O)/C=C/c3ccc(O)c(O)c3)[C@@H]3OC(C)(C)O[C@@H]3C2)cc1` (stereo not given in full) the MIC [1] was 2 µg/mL (≈ 2.6 µM), the MIC [2] was > 64 µg/mL and the MIC [3] was > 64 µg/mL. The mortality at 100 ug/ml [4] was 56.2%.

In the case of `CCCCCCCCOc1ccc(NC(=O)C(NC(=O)[C@@]2(O)C[C@@H](OC(=O)/C=C/c3ccc(O)c(O)c3)[C@@H]3OC(C)(C)O[C@@H]3C2)C(C)OC(C)(C)C)cc1` (stereo not given in full), the MIC [1] is reported as 4 µg/mL (≈ 5.3 µM), the MIC [2] is reported as 32 µg/mL (≈ 42.4 µM) and the MIC [3] is reported as > 64 µg/mL. It also gave a mortality at 100 ug/ml [4] of 6.2%.

With `CCCCCCCCOc1ccc(NC(=O)C(CCCN)NC(=O)[C@]2(O)C[C@@H](O)[C@@H](O)[C@H](OC(=O)/C=C/c3ccc(O)c(O)c3)C2)cc1` (stereo not given in full) the MIC [1] was 1 µg/mL (≈ 1.49 µM), the MIC [2] was 4 µg/mL (≈ 5.95 µM) and the MIC [3] was 16 µg/mL (≈ 23.8 µM). For the same compound, the mortality at 100 ug/ml [4] was 37.5%.

In the case of `CCCCCCCCOc1ccc(NC(=O)C(CCCNC(=O)OC(C)(C)C)NC(=O)[C@@]2(O)C[C@@H](OC(=O)/C=C/c3ccc(O)cc3)[C@@H]3OC(C)(C)O[C@@H]3C2)cc1` (stereo not given in full), the MIC [1] is reported as > 64 µg/mL, the MIC [2] is reported as > 64 µg/mL and the MIC [3] is reported as > 64 µg/mL. For the same compound, the mortality at 100 ug/ml [4] was 0%.

In the case of `CCCCCCCCOc1ccc(NC(=O)C(CC(=O)O)NC(=O)[C@]2(O)C[C@@H](O)[C@@H](O)[C@H](OC(=O)/C=C/c3ccc(O)c(O)c3)C2)cc1` (stereo not given in full), the MIC [1] is reported as 16 µg/mL (≈ 23.8 µM), the MIC [2] is reported as 64 µg/mL (≈ 95.1 µM) and the MIC [3] is reported as > 64 µg/mL. For the same compound, the mortality at 100 ug/ml [4] was 6.3%.

For `CCCCCCCCOc1ccc(NC(=O)C(CO)NC(=O)[C@]2(O)C[C@@H](O)[C@@H](O)[C@H](OC(=O)/C=C/c3ccc(O)c(O)c3)C2)cc1` (stereo not given in full), the MIC [1] was 4 µg/mL (≈ 6.2 µM), the MIC [2] was > 64 µg/mL and the MIC [3] was > 64 µg/mL. It also gave a mortality at 100 ug/ml [4] of 18.8%.

In the case of `CCCCCCCCOc1ccc(NC(=O)C(CCCNC(=O)OC(C)(C)C)NC(=O)[C@]2(O)C[C@@H](O)[C@@H](O)[C@H](OC(=O)CCc3ccc(O)c(O)c3)C2)cc1` (stereo not given in full), the MIC [1] is reported as 4 µg/mL (≈ 5.17 µM), the MIC [2] is reported as > 64 µg/mL and the MIC [3] is reported as > 64 µg/mL. The mortality at 100 ug/ml [4] was 21.1%.

In the case of `CCCCCCCCOc1ccc(NC(=O)C(CCCNC(=O)OC(C)(C)C)NC(=O)[C@@]2(O)C[C@@H](OC(=O)/C=C/c3ccc(O)c(O)c3)[C@@H]3OC(C)(C)O[C@@H]3C2)cc1` (stereo not given in full), the MIC [1] is reported as 2 µg/mL (≈ 2.46 µM), the MIC [2] is reported as > 64 µg/mL and the MIC [3] is reported as > 64 µg/mL. For the same compound, the mortality at 100 ug/ml [4] was 12.5%.

In the case of `CCCCCCCCOc1ccc(NC(=O)C(CCCN)NC(=O)[C@]2(O)C[C@@H](O)[C@@H](O)[C@H](OC(=O)/C=C/c3ccc(O)cc3)C2)cc1` (stereo not given in full), the MIC [1] is reported as 4 µg/mL (≈ 6.1 µM), the MIC [2] is reported as 8 µg/mL (≈ 12.2 µM) and the MIC [3] is reported as 32 µg/mL (≈ 48.8 µM). The mortality at 100 ug/ml [4] was 100%.

In the case of `OC(Cn1cncn1)(Cn1cncn1)c1ccc(F)cc1F` [FLUCONAZOLE], the MIC [1] is reported as 0.5 µg/mL (≈ 1.63 µM), the MIC [2] is reported as 0.25 µg/mL (≈ 0.816 µM) and the MIC [3] is reported as > 64 µg/mL.

In the case of `CCCCCCCCOc1ccc(NC(=O)[C@@]2(O)C[C@@H](OC(=O)/C=C/c3ccc(O)c(O)c3)[C@@H]3OC(C)(C)O[C@@H]3C2)cc1`, the MIC [1] is reported as 2 µg/mL (≈ 3.35 µM), the MIC [2] is reported as 16 µg/mL (≈ 26.8 µM) and the MIC [3] is reported as > 64 µg/mL. It also gave a mortality at 100 ug/ml [4] of 100%.

For `CCCCCCCCOc1ccc(NC(=O)C(CCCNC(=O)OC(C)(C)C)NC(=O)[C@]2(O)C[C@@H](O)[C@@H](O)[C@H](OC(=O)/C=C/c3ccc(O)c(O)c3)C2)cc1` (stereo not given in full), the MIC [1] was 1 µg/mL (≈ 1.3 µM), the MIC [2] was 2 µg/mL (≈ 2.59 µM) and the MIC [3] was > 64 µg/mL. For the same compound, the mortality at 100 ug/ml [4] was 25%.

In the case of `CCCCCCCCOc1ccc(NC(=O)C(CC(=O)OC(C)(C)C)NC(=O)[C@]2(O)C[C@@H](O)[C@@H](O)[C@H](OC(=O)/C=C/c3ccc(O)c(O)c3)C2)cc1` (stereo not given in full), the MIC [1] is reported as 2 µg/mL (≈ 2.74 µM), the MIC [2] is reported as 2 µg/mL (≈ 2.74 µM) and the MIC [3] is reported as > 64 µg/mL. It also gave a mortality at 100 ug/ml [4] of 37.5%.
